Bounds are passed on as bounds.

One test has as its system C8166. Description: Effective dose which reduces the HIV-1 yield in C8166 cells by 90%. It is filed as functional, Homo sapiens. In outline:
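C8166 cells at 1×10^8/mL infected with 1×10^5 CCID50 HIV-1 (from H9/IIIB supernatants) for 2 h at 37 °C, washed three times, then resuspended at 1×10^5/mL with compound for 3 days. Virus yield was measured by limiting-dilution end-point titration on C8166 (1:2 dilutions, four wells each, syncytia scored after 4 days, Reed–Muench CCID50/mL).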

The subject of test [1] is Vero. Kind of test: Compound concentration required to reduce by 50% the number of fibroblast-like cells (Vero) after three cell cycles. The format is functional. The note with it: Chlorocebus sabaeus, read-out: ID50 (the source's name). An outline of the steps:
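Vero monolayers seeded at 1×10^5 cells/mL in DMEM with 10% newborn calf serum and left to adhere overnight. Medium with various compound concentrations was then added for 3 days at 37 °C. Cells were trypsinized and counted on a Coulter counter. The 50% dose comes from linear regression of percent growth against untreated controls. Mean of three experiments.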

For test [2], the system named is Vero. Kind of test: Concentration of compound required to reduce by 50% the number of african swine fever virus (ASFV) plaques in vero cells. The format is functional. The note with it: Chlorocebus sabaeus, read-out: ED50 (the source's name).
Test [3] in a line: Compound concentration required to reduce by 50% the number of T-C8166 lymphoblastoid cells after three cell cycles. The format is functional. As to conditions: Homo sapiens; read-out: ID50 (the source's name). In outline: (§1)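 Suspension cultures seeded at 1×10^5 cells/mL in RPMI-1640 with 10% FCS. Grown with a range of compound concentrations at 37 °C for 72 h, then counted on a Coulter counter. Growth is expressed as a percentage of untreated controls, and the 50% inhibitory dose is taken by linear regression. Mean of three separate experiments.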

Test [4] relates to Vero. Description: Concentration of compound required to reduce by 50% the number of coxsackie virus plaques in vero cells. The format is functional. As to conditions: Chlorocebus sabaeus, read-out: ED50 (the source's name).
Another test relates to H9. Kind of test: Compound concentration required to reduce by 50% the number of H9 cells chronically infected with the HIV-1 (H9/IIIB) after three cell cycles. The note with it: Homo sapiens, read-out: ID50 (the source's name). The format is functional. An outline of the steps:
as §1

The subject of a further test is L1210. Description: Compound concentration required to reduce by 50% the number of murine lymphocytic leukemia (L1210) cells after three cell cycles. It is filed as functional. As to conditions: Mus musculus, read-out: ID50 (the source's name). In outline:
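Mouse L1210 leukemia cells seeded at 1×10^5 cells/mL in RPMI-1640 with 10% FCS. Exposed to graded compound concentrations at 37 °C for 36 h, then counted on a Coulter counter. Growth is taken as a percentage of untreated controls, and the 50% dose is found by linear regression. Mean of three experiments.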

Another test deals with Raji. Description: Compound concentration required to reduce by 50% the number of human B (Raji)cells after three cell cycles. As to conditions: read-out: ID50 (the source's name). The format is functional. An outline of the steps: as §1
Test [5] relates to Vero. Description: Concentration of compound required to reduce by 50% the number of vesicular stomatitis virus (VSV) plaques in vero cells. It is filed as functional. As to conditions: Chlorocebus sabaeus, read-out: ED50 (the source's name).
Test [6] concerns Vero. Description: Concentration of compound required to reduce by 50% the number of polio virus plaques in vero cells. It is filed as functional. As to conditions: Chlorocebus sabaeus, read-out: ED50 (the source's name).
Test [7] can be described thus: Compound concentration required to reduce by 50% the number of T-MT4 lymphoblastoid cells after three cell cycles. The format is functional. As to conditions: Homo sapiens; read-out: ID50 (the source's name). In outline: as §1
In test [8] the test system is Vero. Description: Concentration of compound required to reduce by 50% the number of herpes simplex virus (HSV-1) plaques in vero cells. The note with it: Chlorocebus sabaeus, read-out: ED50 (the source's name). The format is functional.
A short description of test [9]: Compound concentration required to reduce by 50% the number of T-H9 lymphoblastoid cells after three cell cycles. The format is functional. As to conditions: Homo sapiens; read-out: ID50 (the source's name). An outline of the steps:
as §1

For the molecule `NC(=O)c1nn([C@@H]2O[C@H](CO)[C@@H](O)[C@H]2O)cc1I`, the ED90 in the test on C8166 is 20 µM. The IC50 in the test on Vero [1] is more than 1350 µM; in test [3] it was 8 µM; with H9 it was 20 µM; in the test on L1210, more than 1350 µM; with Raji it was more than 1350 µM; in [7], 27 µM. For the same molecule, in test [9], the IC50 was 40 µM. Moreover, the EC50 in the test with Vero [2] was more than 1350 µM; in the test with Vero [4], 120 µM; in the test with Vero [5], more than 1350 µM; in the test on Vero [6] it was more than 1350 µM; in the test with Vero [8], more than 1350 µM.
For `NC(=O)c1nn(C2O[C@H](CO)[C@@H](O)[C@H]2O)cc1N` (stereo partly specified), the ED90 with C8166 is more than 320 µM. Besides, the IC50 in the test with Vero [1] is more than 1830 µM; in test [3], 320 µM; with H9, 550 µM; in the test with L1210 it was more than 1830 µM; in the test with Raji, 1280 µM; in test [7], 470 µM. In addition, in test [9], the IC50 came to 580 µM. Moreover, the EC50 in the test on Vero [2], in the test with Vero [4], with Vero [5], in the test on Vero [6] and with Vero [8] was more than 1830 µM throughout.
Take `CCCCCn1nnc2c(C)nn(C3O[C@H](CO)[C@@H](O)[C@H]3O)c2c1=O` (stereo partly specified): the ED90 in the test with C8166 is more than 200 µM. The IC50 in the test on Vero [1] is more than 1400 µM; in test [3], 280 µM; with L1210 it was more than 1400 µM; in the test on Raji it was 1400 µM; in test [7] it was 540 µM; in [9], 710 µM. Further, the EC50 in the test on Vero [2], with Vero [4], in the test on Vero [5], in the test with Vero [6] and in the test on Vero [8] was more than 1400 µM in each case.
Molecule `NC(=O)c1nn(C2O[C@H](CO)[C@@H](O)[C@H]2O)cc1[N+](=O)[O-]` (stereo partly specified) came in with an ED90 with C8166 of 25.4 µM. Further, the IC50 in the test with Vero [1] was more than 1730 µM; in [3] it was 12 µM; in the test with H9, more than 1730 µM; with L1210 it was more than 1730 µM; in the test on Raji it was more than 1730 µM; in [7], 80 µM. The IC50 in [9] was more than 1730 µM. For the same molecule, the EC50 in the test on Vero [2], with Vero [4], in the test on Vero [5], in the test on Vero [6] and in the test with Vero [8] was more than 1730 µM throughout.
`NC(=O)c1ccn(C2O[C@H](CO)[C@@H](O)[C@H]2O)n1` (stereo partly specified): in the test on C8166, the ED90 was more than 900 µM. Besides, the IC50 in the test with Vero [1] was more than 1030 µM; in [3], 900 µM; with H9, more than 1030 µM; with L1210, more than 1030 µM; in the test on Raji, 1030 µM; in test [7], more than 1030 µM. Moreover, the IC50 in test [9] is 1030 µM. For the same molecule, the EC50 with Vero [2], in the test with Vero [4], with Vero [5], in the test on Vero [6] and with Vero [8] was more than 2050 µM each time.
For `Cc1c(N)c(C(N)=O)nn1C1O[C@H](CO)[C@@H](O)[C@H]1O` (stereo partly specified), the ED90 with C8166 was more than 1840 µM. Besides, the IC50 (in the test with Vero [1]; in test [3]; with H9; in the test on L1210; in the test with Raji; in [7]) was more than 1840 µM throughout. The IC50 in test [9] was more than 1840 µM. The EC50 with Vero [2], in the test on Vero [4], in the test on Vero [5], in the test on Vero [6] and in the test on Vero [8] was more than 1840 µM in each case.
On to `NC(=O)c1nn(C2O[C@H](CO)[C@@H](O)[C@H]2O)cc1Br` (stereo partly specified), for which the ED90 in the test on C8166 was 12.2 µM. In addition, the IC50 was more than 1550 µM in the test on Vero [1]; 4 µM in test [3]; 50 µM with H9; more than 1550 µM in the test on L1210; more than 1550 µM in the test on Raji; 20 µM in [7]. For the same molecule, the IC50 in test [9] stood at 50 µM. The EC50 with Vero [2], in the test with Vero [4], with Vero [5], in the test on Vero [6] and in the test on Vero [8] was more than 1550 µM in each case.
For `Cc1c([N+](=O)[O-])c(C(N)=O)nn1C1O[C@H](CO)[C@@H](O)[C@H]1O` (stereo partly specified), in the test with C8166, the ED90 was more than 1650 µM. The IC50 in the test on Vero [1] is more than 1650 µM; in test [3], more than 1650 µM; in the test with H9 it was more than 1650 µM; in the test on L1210, more than 1650 µM; in the test with Raji, more than 1650 µM; in test [7], 1490 µM. Moreover, the IC50 in test [9] is more than 1650 µM. Further, the EC50 in the test on Vero [2], with Vero [4], in the test on Vero [5], with Vero [6] and in the test with Vero [8] was more than 1650 µM in each case.
Take `Nc1nc2c(ncn2COCCO)c(=O)[nH]1` [ACYCLOVIR]: the figures for the EC50 with Vero [2] and in the test with Vero [8] were more than 1300 µM and 0.04 µM, respectively.
On to `COc1cccc2c1C(=O)c1c(O)c3c(c(O)c1C2=O)C[C@@](O)(C(=O)CO)C[C@@H]3O[C@H]1C[C@H](N)[C@H](O)[C@H](C)O1` [DOXORUBICIN], for which the IC50 with Vero [1] was determined as 0.1 µM; in [3] it was 0.01 µM; in the test with H9 it was 0.01 µM; in the test on L1210, 0.02 µM; in the test with Raji it was 0.01 µM; in test [7], 0.01 µM. In addition, in test [9], the IC50 worked out at 0.01 µM.
For `N=C(N)N` [GUANIDINE], the EC50 with Vero [6] stood at 125 µM.
For the molecule `CN(Cc1cnc2nc(N)nc(N)c2n1)c1ccc(C(=O)N[C@@H](CCC(=O)O)C(=O)O)cc1` [METHOTREXATE], the IC50 with Vero [1] turned out to be 0.02 µM; in test [3], 0.03 µM; in the test with H9, 0.03 µM; with L1210, 0.04 µM; in the test on Raji, 0.02 µM; in [7], 0.03 µM. For the same molecule, the IC50 in test [9] came out at 0.03 µM.
In turn, `Cc1cn([C@H]2C[C@H](N=[N+]=[N-])[C@@H](CO)O2)c(=O)[nH]c1=O` [ZIDOVUDINE] yielded an ED90 with C8166 of 0.003 µM.

The values above are taken from ChEMBL document CHEMBL1125397, “Pyrazole-related nucleosides. Synthesis and antiviral/antitumor activity of some substituted pyrazole and pyrazolo[4,3-d]-1,2,3-triazin-4-one nucleosides” (1992).
